DTT redox prof: compounds producing H2O2 with reducing agent – biochemical, NIH compound library profiling, artefact control for MLSCN library redox annotation, primary screen; AID 878, 2007; activation, % at 10 µM; DTT-dependent redox cycling H2O2, phenol red/HRP absorbance; 100% = 100 µM peroxide control, 0% = buffer; 200,000 tested, 0.03% active;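 active = activation of at least 50% relative to the plate's high and low controls in the primary single-dose screen; inactive = activation below 50%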;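 note: compound incubated with DTT at 0.8 mM final as the reducing agent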
FLuc inhib CS: firefly luciferase enzyme inhibitors, primary screen, artefact control for luciferase-based inhibitor screens, biochemical, luminescence, ATPLite; 10 min; inhibition, % at 10 µM; 200,000 tested, 1.5% active; AID 1006, 2008;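 active = inhibition above about 50% when tested at 10 µM, limit read from the data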
Measles CPE: compounds protecting cells from measles virus cytopathic effect, primary screen, measles RdRp inhibitor project, single point, MLSMR library, absorbance | AID 841, 2007 | 140,000 tested, 1.5% active | Measles virus-infected cells, CPE protection | protection (pct of control), % at 4 µM; in the data active = protection mostly above about 24%, no sharp cut-off; inactive = mostly below about 26%
ABCB1 inh: ABCB1 efflux pump inhibitors, primary screen, cell-based, multiplex, flow cytometry, ABCG2 counter-screen; ATP-dependent translocase ABCB1 (Homo sapiens), P08183; CCRF-Adr cells, JC-1 efflux; inhibition, % at 6.6 µM; 190,000 tested, 0.067% active; in the data active = inhibition above about 40%;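 note: 0% = vehicle and 100% = reference inhibitor; higher value means more JC-1 retained so stronger ABCB1 efflux block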
Target sequence (P08183 whole entry, looked up): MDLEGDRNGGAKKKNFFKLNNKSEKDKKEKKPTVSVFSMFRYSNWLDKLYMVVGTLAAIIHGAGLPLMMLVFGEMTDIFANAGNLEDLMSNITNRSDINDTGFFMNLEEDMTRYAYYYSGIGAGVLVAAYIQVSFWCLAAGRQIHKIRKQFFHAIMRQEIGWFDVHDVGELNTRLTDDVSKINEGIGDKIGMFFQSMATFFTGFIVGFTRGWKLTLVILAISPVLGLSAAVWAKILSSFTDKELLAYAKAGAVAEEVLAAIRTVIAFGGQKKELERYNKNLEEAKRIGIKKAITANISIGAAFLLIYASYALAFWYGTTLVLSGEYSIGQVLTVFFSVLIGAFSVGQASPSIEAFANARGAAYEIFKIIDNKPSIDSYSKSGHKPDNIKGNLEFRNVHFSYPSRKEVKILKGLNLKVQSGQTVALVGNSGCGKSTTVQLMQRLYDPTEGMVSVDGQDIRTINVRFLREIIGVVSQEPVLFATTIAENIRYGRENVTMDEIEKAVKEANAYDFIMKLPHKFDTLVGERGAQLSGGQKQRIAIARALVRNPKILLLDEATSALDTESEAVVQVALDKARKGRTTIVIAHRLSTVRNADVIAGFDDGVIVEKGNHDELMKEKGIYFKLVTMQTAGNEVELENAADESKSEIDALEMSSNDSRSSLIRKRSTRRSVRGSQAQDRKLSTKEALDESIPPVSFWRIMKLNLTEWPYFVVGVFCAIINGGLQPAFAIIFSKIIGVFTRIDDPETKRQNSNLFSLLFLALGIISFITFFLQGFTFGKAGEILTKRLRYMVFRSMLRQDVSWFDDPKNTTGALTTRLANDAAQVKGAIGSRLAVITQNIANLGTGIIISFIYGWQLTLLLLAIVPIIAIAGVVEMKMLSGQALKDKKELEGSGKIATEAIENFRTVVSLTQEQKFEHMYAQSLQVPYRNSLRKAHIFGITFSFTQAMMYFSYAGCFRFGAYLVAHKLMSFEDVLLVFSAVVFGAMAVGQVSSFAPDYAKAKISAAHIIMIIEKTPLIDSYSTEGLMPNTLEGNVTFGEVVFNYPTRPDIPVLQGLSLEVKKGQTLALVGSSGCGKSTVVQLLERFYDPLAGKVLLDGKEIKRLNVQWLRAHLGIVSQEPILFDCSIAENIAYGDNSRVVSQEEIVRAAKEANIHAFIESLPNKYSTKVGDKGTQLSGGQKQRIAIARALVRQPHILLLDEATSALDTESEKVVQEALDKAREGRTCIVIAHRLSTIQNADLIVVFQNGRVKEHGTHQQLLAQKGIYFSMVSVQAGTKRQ
ABCG2 block: ABCG2 efflux pump inhibitors, primary screen, multiplex with ABCB1, IgMXP3 cells, flow cytometry; Broad substrate specificity ATP-binding cassette transporter ABCG2 (Homo sapiens), Q9UNQ0; JC-1 efflux; inhibition, % at 6.6 µM; 190,000 tested, 0.1% active; AID 1325, 2008;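 active = inhibition above 80%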;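 note: 0% = DMSO and 100% = nicardipine control wells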
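Incubation: cells with compound and JC-1, 10 min at 25 °C, rotating, no wash / Test system: IgMXP3 (ABCG2) plus far-red-tagged CCRF-Adr (ABCB1) cells / Compound dosing: one concentration, 6.6 µM final / Also added: JC-1 fluorescent substrate / Evaluation: efflux inhibition in percent versus controls / Detection: flow cytometry, 530 nm JC-1 signal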
FLuc stim CS: FLuc activators, initial screening, artefact control for FLuc-dependent activation tests, biochemical, ATPlite luminescence. ATPlite luciferase biochemical, 10 min; 0 = ATP-free wells, 1 = DMSO control. 200,000 tested, under 10 active. activation factor at 10 µM. Luciferin 4-monooxygenase (Photinus pyralis), P08659;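 active = luciferase activation factor, scaled between plate controls, of at least 2 with compound at 10 µM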
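Material: Luciferase/luciferin reagent mix | Doses: Test compounds dosed from 2 mM stocks in 100% DMSO | Timing: 10 min incubation after luciferase reagent addition, room temperature | Measured by: Luminescence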
Numbers without * were called inactive; / = no result given. Rows were chosen to be rich in hits. Some 2.7% of all compounds tested hit in one or more screens of this group.

SMILES	DTT redox prof	FLuc inhib CS	Measles CPE	ABCB1 inh	ABCG2 block	FLuc stim CS
CCOC(=O)N1CCC(N(CCOC)C(=O)Nc2ccc(CC)cc2)CC1	0	-5	8	4	55	1.1
Cc1ccc(-c2csc(NC(=O)/C=C/c3ccco3)c2C(=O)O)cc1	0	64*	/	-1	-3	0.4
Cc1cc(OC2CCCCC2)nc(-c2ccccc2O)n1	0	-4	3	0	1	1
O=C(Nc1cccc(O)c1)c1noc2c1CCCCC2	0	86*	13	0	1	0.1
COc1ccc(N2CCN(c3ncccn3)CC2)cc1	0	-5	28*	1	9	1
CCc1ccc(-c2ccc(SCC(=O)NCC3CCCO3)nn2)cc1 (configuration not stated)	-1	80*	/	0	4	0.2
O=C1c2ccccc2-c2nccnc21	-1	3	1	1	11	1
O=C(Nc1ccc([N+](=O)[O-])cc1)Nc1ccc(N2CCOCC2)c2nonc12	-1	-1	/	0	1	1
O=C(Nc1cc(SCCO)cc([N+](=O)[O-])c1)c1ccco1	0	-7	15	0	5	1.1
O=C(O)c1ccc(COc2ccccc2Cl)cc1	2	3	4	0	0	1
CCCCCN=Cc1c(C)[nH]n(-c2nc3ccccc3s2)c1=O	-1	52*	7	2	10	0.5
COc1cc(/C=N/Nc2ccccn2)ccc1OCC(C)C	0	19	/	0	6	0.8
Cc1c(O)c2c(=O)n(-c3ccccc3)c(-c3ccccc3)cc2oc1=O	0	-5	1	0	1	1.1
O=C(Oc1ccccc1)c1cccc2cccnc12	-1	-1	48*	1	3	1
Cc1cccc(C(=O)NNC(=O)CCC(=O)Nc2cccc(Cl)c2C)c1	0	0	35*	0	3	1
COc1cc(O)cc2occ(-c3ccc(O)cc3)c(=O)c12	0	14	/	0	2	0.9
O=C(NC(=S)Nc1ccc(N2CCOCC2)cc1)c1cccs1	-1	12	/	1	6	0.9
Cn1c(SCC(=O)NCc2ccc(F)cc2)nc2c([nH]c3ccccc32)c1=O	0	3	/	0	11	1
Cc1cc2c(cc1C)/C(=C\C(N)=O)NC(C)(C)C2	-1	-9	44*	0	0	1.1
CSc1ncc(Cl)c(C(=O)Nc2nnc(SC/C=C/c3ccccc3)s2)n1	0	-1	51*	0	0	1
Nc1nnc(C(c2ccccc2)c2ccccc2)s1	1	-2	7	0	10	1
CN(C)c1ccc(NC(=O)c2cnsn2)cc1	-1	72*	/	1	2	0.3
Cc1ccc(NC(=S)N(Cc2cccs2)Cc2cc3cccc(C)c3[nH]c2=O)cc1	0	-7	20	0	-3	1.1
O=C(Nc1ccc(S(=O)(=O)Nc2ccccc2)cc1)c1ccc(CN2CCOCC2)cc1	-1	-3	/	0	3	1
O=C(Nc1nccs1)c1ccc(-c2ccc(F)cc2)o1	0	78*	/	0	3	0.2
SMILES	DTT redox prof	FLuc inhib CS	Measles CPE	ABCB1 inh	ABCG2 block	FLuc stim CS
Cc1ccc(C(=O)N/N=C\c2c(C)nn(-c3ccccc3)c2Cl)cn1	0	51*	13	0	3	0.5
O=c1cc(CSc2ccc(Cl)cc2)nc(-c2ccncc2)[nH]1	0	2	/	0	4	1
CCCN(C(=O)c1ccco1)c1nnc(-c2cccc(C)c2)s1	-1	4	/	2	14	1
COc1cc(/C=N/NC(=O)CCN2CCN(C(c3ccccc3)c3ccccc3)CC2)ccc1O	0	-2	28*	2	8	1
Cc1nc(SCC(=O)Nc2c(C)nn(C)c2C)c2cnn(-c3ccccc3)c2n1	-3	-8	48*	0	2	1.1
CCn1cnc2cc(NCc3nc4ccccc4n3Cc3ccccc3)ccc21	0	31	10	3	16	0.7
COc1ccc(/C=C/c2nc3ccccc3n2Cc2ccc(OC)c(OC)c2)cc1	0	83*	18	8	17	0.2
Cc1ccccc1C(=O)O/N=C(\N)c1ccncc1	0	69*	13	0	6	0.3
O=C(N/N=C\c1ccc(OC(=O)c2ccco2)cc1)c1ccc(Cl)cc1	-1	-6	/	0	2	1.1
Cc1ccc(S(=O)(=O)CNC(=S)c2cccc(Cl)c2)cc1	0	-9	43*	-1	-5	1.1
Fc1cccc(/C=N/Nc2nc3ccccc3[nH]2)c1	-2	23	/	0	1	0.8
c1ccc2sc(NN=C3CCCCCC3)nc2c1	0	89*	/	1	22	0.1
Cc1ccc2nc(/C(C#N)=C\c3ccc(N4CCOCC4)o3)[nH]c2c1	1	62*	8	1	0	0.4
Brc1ccc(-c2ccc(/C=N/Nc3nc4ccccc4[nH]3)o2)cc1	0	81*	9	0	-1	0.2
Cc1ccc(-c2cc(C(=O)N3CCCC3)no2)cc1	1	85*	5	1	5	0.2
CCOC(=O)c1sc(NC(=O)c2cccs2)cc1C	0	71*	4	0	11	0.3
CCOC(=O)Cc1csc(NC(=O)c2cc3c(s2)CCCC3)n1	0	61*	17	0	0	0.4
COc1cccc(OCc2nc3ccccc3[nH]2)c1	0	52*	13	0	3	0.5
Cn1c(CNc2nc3ccccc3n2CCN2CCCCC2)nc2ccccc21	1	-5	3	1	1	1.1
CC(=O)C1=C(O)CCC1=NCCc1ccccc1	-14	-2	29*	0	1	1
COc1cccc(NC(=O)CSc2nc3ccsc3c(=O)n2-c2ccc(C(=O)O)cc2)c1	0	-5	/	0	-1	1.1
O=C(Nc1ccon1)c1ccc2c(c1)OCO2	2	5	2	0	0	0.9
